Source: ChEMBL document CHEMBL3352599, “Radiosynthesis and biological evaluation of a novel enoyl-ACP reductase inhibitor for Staphylococcus aureus” (Eur J Med Chem, 2014)

What was measured:
[1] = tested on: Blood; assay: Drug uptake in blood of Swiss Webster thigh infected mouse model infected with methicillin-resistant Staphylococcus aureus BAA1762 at 3.7 MBq, iv after 45 mins; assay type: ADME, organism-based; settings: in vivo, 0.75 h
How it was run: (§1)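 Neutropenic mice (ip cyclophosphamide) given 5×10^5 MRSA cells into the left thigh muscle. [11C]-label given into the lateral tail vein in ethanol/saline (1/3) under isoflurane, then mice recovered and moved freely. Killed by cervical dislocation; muscle from both thighs and blood collected, weighed and well-counted. Reported as %ID/g, mean ± SD, n=3.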

[2] = Drug uptake in infected thigh of Swiss Webster thigh infected mouse model infected with methicillin-resistant Staphylococcus aureus BAA1762 at 3.7 MBq, iv after 45 mins; assay type: ADME, organism-based, Thigh muscle; settings: in vivo, 0.75 h; how it was run: as §1
[3] = tested on: Kidney; assay: Drug uptake in kidney of Swiss Webster systemic infected mouse model infected with methicillin-resistant Staphylococcus aureus BAA1762 at 3.7 MBq, iv after 60 mins; assay type: ADME, organism-based; settings: in vivo, 1 h
How it was run: (§2)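 Neutropenic mice (ip cyclophosphamide) infected ip with 2×10^7 MRSA cells. [11C]-label given into the lateral tail vein in ethanol/saline (1/3) under isoflurane, then mice recovered and moved freely. Killed by cervical dislocation; blood taken by cardiac puncture, organs excised, weighed and well-counted. Reported as %ID/g, mean ± SD, n=3.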

[4] = tested on: Blood; assay: Drug uptake in blood of Swiss Webster thigh infected mouse model infected with methicillin-resistant Staphylococcus aureus BAA1762 at 3.7 MBq, iv after 30 mins; assay type: ADME, organism-based; settings: in vivo, 0.5 h; how it was run: as §1
[5] = tested on: Kidney; assay: Drug uptake in kidney of Swiss Webster systemic infected mouse model infected with methicillin-resistant Staphylococcus aureus BAA1762 at 3.7 MBq, iv after 20 mins; assay type: ADME, organism-based; settings: in vivo; how it was run: as §2
[6] = tested on: Spleen; assay: Drug uptake in spleen of Swiss Webster systemic infected mouse model infected with methicillin-resistant Staphylococcus aureus BAA1762 at 3.7 MBq, iv after 20 mins; assay type: ADME, organism-based; settings: in vivo; how it was run: as §2
[7] = tested on: Spleen; assay: Drug uptake in spleen of healthy Swiss Webster mouse at 3.7 MBq, iv after 40 mins; assay type: ADME, organism-based; settings: in vivo
How it was run: as §2, with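 “Uninfected control mice.” for “Neutropenic mice (ip cyclophosphamide) infected ip with 2×10^7 MRSA cells.”, “spleen, lung, liver and kidney” for “organs”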

[8] = tested on: Spleen; assay: Drug uptake in spleen of healthy Swiss Webster mouse at 3.7 MBq, iv after 20 mins; assay type: ADME, organism-based; settings: in vivo
How it was run: as §2, with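 “Uninfected control mice.” for “Neutropenic mice (ip cyclophosphamide) infected ip with 2×10^7 MRSA cells.”, “spleen, lung, liver and kidney” for “organs”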

[9] = tested on: Lung; assay: Drug uptake in lung of healthy Swiss Webster mouse at 3.7 MBq, iv after 40 mins; assay type: ADME, organism-based; settings: in vivo
How it was run: as §2, with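 “Uninfected control mice.” for “Neutropenic mice (ip cyclophosphamide) infected ip with 2×10^7 MRSA cells.”, “spleen, lung, liver and kidney” for “organs”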

[10] = Drug uptake in healthy thigh of Swiss Webster thigh infected mouse model infected with methicillin-resistant Staphylococcus aureus BAA1762 at 3.7 MBq, iv after 60 mins; assay type: ADME, organism-based, Thigh muscle; settings: in vivo, 1 h; how it was run: as §1
[11] = tested on: Blood; assay: Drug uptake in blood of Swiss Webster thigh infected mouse model infected with methicillin-resistant Staphylococcus aureus BAA1762 at 3.7 MBq, iv after 15 mins; assay type: ADME, organism-based; settings: in vivo, 0.25 h; how it was run: as §1
[12] = tested on: Liver; assay: Drug uptake in liver of Swiss Webster systemic infected mouse model infected with methicillin-resistant Staphylococcus aureus BAA1762 at 3.7 MBq, iv after 40 mins; assay type: ADME, organism-based; settings: in vivo; how it was run: as §2
[13] = tested on: Spleen; assay: Drug uptake in spleen of Swiss Webster systemic infected mouse model infected with methicillin-resistant Staphylococcus aureus BAA1762 at 3.7 MBq, iv after 40 mins; assay type: ADME, organism-based; settings: in vivo; how it was run: as §2
[14] = Drug uptake in infected thigh of Swiss Webster thigh infected mouse model infected with methicillin-resistant Staphylococcus aureus BAA1762 at 3.7 MBq, iv after 60 mins; assay type: ADME, organism-based, Thigh muscle; settings: in vivo, 1 h; how it was run: as §1
[15] = tested on: Blood; assay: Drug uptake in blood of healthy Swiss Webster mouse at 3.7 MBq, iv after 60 mins; assay type: ADME, organism-based; settings: in vivo, 1 h
How it was run: as §2, with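 “Uninfected control mice.” for “Neutropenic mice (ip cyclophosphamide) infected ip with 2×10^7 MRSA cells.”, “spleen, lung, liver and kidney” for “organs”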

[16] = tested on: Spleen; assay: Drug uptake in spleen of Swiss Webster systemic infected mouse model infected with methicillin-resistant Staphylococcus aureus BAA1762 at 3.7 MBq, iv after 60 mins; assay type: ADME, organism-based; settings: in vivo, 1 h; how it was run: as §2
[17] = Drug uptake in healthy thigh of Swiss Webster thigh infected mouse model infected with methicillin-resistant Staphylococcus aureus BAA1762 at 3.7 MBq, iv after 15 mins; assay type: ADME, organism-based, Thigh muscle; settings: in vivo, 0.25 h; how it was run: as §1
[18] = tested on: Liver; assay: Drug uptake in liver of healthy Swiss Webster mouse at 3.7 MBq, iv after 60 mins; assay type: ADME, organism-based; settings: in vivo, 1 h
How it was run: as §2, with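 “Uninfected control mice.” for “Neutropenic mice (ip cyclophosphamide) infected ip with 2×10^7 MRSA cells.”, “spleen, lung, liver and kidney” for “organs”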

[19] = tested on: Liver; assay: Drug uptake in liver of healthy Swiss Webster mouse at 3.7 MBq, iv after 40 mins; assay type: ADME, organism-based; settings: in vivo
How it was run: as §2, with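 “Uninfected control mice.” for “Neutropenic mice (ip cyclophosphamide) infected ip with 2×10^7 MRSA cells.”, “spleen, lung, liver and kidney” for “organs”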

[20] = Drug uptake in healthy thigh of Swiss Webster thigh infected mouse model infected with methicillin-resistant Staphylococcus aureus BAA1762 at 3.7 MBq, iv after 45 mins; assay type: ADME, organism-based, Thigh muscle; settings: in vivo, 0.75 h; how it was run: as §1
[21] = tested on: Kidney; assay: Drug uptake in kidney of Swiss Webster systemic infected mouse model infected with methicillin-resistant Staphylococcus aureus BAA1762 at 3.7 MBq, iv after 40 mins; assay type: ADME, organism-based; settings: in vivo; how it was run: as §2

CCCCCCc1ccc(Oc2ccccc2[11C]#N)c(O)c1
Drug uptake [1]: 0.28 %ID/cc
Drug uptake [2]: 0.38 %ID/cc
Drug uptake [3]: 1.13 %ID/cc
Drug uptake [4]: 0.42 %ID/cc
Drug uptake [5]: 2.41 %ID/cc
Drug uptake [6]: 0.71 %ID/cc
Drug uptake [7]: 0.37 %ID/cc
Drug uptake [8]: 0.67 %ID/cc
Drug uptake [9]: 1.75 %ID/cc
Drug uptake [10]: 0.33 %ID/cc
Drug uptake [11]: 0.72 %ID/cc
Drug uptake [12]: 5.25 %ID/cc
Drug uptake [13]: 0.3 %ID/cc
Drug uptake [14]: 0.34 %ID/cc
Drug uptake [15]: 0.34 %ID/cc
Drug uptake [16]: 0.31 %ID/cc
Drug uptake [17]: 0.98 %ID/cc
Drug uptake [18]: 6.91 %ID/cc
Drug uptake [19]: 9.69 %ID/cc
Drug uptake [20]: 0.42 %ID/cc
Drug uptake [21]: 1.15 %ID/cc
